From ChEMBL document CHEMBL1137220, “2-(2-(dimethylaminomethyl)phenoxy)-5-iodophenylamine: an improved serotonin transporter imaging agent” (J Med Chem, 2004)
Several values for one entry are separate records, joined by “and”; a condition that tells them apart may be missing. Identical values can stand only once.

Key:
[1] = Regional brain distribution in rat striatum was determined after 60 min of intravenous administration of the compound; [125I]- is used as radioactive isotope; type: ADME, tissue-based; conditions: in vivo, 1 h
Outline: (§1)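 Rats, three per group, injected with 10 μCi tracer in 0.2 mL saline via the femoral vein under ether anesthesia and killed by cardiac excision at the stated time. Cortex (frontal plus occipital), striatum, hippocampus, cerebellum and hypothalamus were dissected, weighed and gamma-counted. Values are % dose/g, calculated by comparison with counts of a 100-fold diluted aliquot of the injected dose.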

[2] = Distribution ratio in cortex and cerebellum was determined after 120 min of intravenous administration of the compound; [125I]- is used as radioactive isotope; type: ADME, tissue-based; conditions: rat, 2 h
Outline: (§2)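 After femoral-vein injection of 10 μCi [¹²⁵I] tracer in 0.2 mL saline under ether anaesthesia (three rats per group), brain regions were dissected, weighed and counted: cortex (frontal plus occipital), hippocampus, hypothalamus and cerebellum. %dose/g was calculated against a diluted injected-dose standard. Ratio = (region − cerebellum)/cerebellum on a %dose/g basis, with cerebellum as the background region.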

[3] = Regional brain distribution in rat hypothalamus was determined after 6 hours of intravenous administration of the compound; [125I]- is used as radioactive isotope; type: ADME, tissue-based; conditions: in vivo; outline: as §1
[4] = Biodistribution in rat blood was determined after 60 min of intravenous administration of the compound; [125I]- is used as radioactive isotope; type: ADME, organism-based; conditions: in vivo, 1 h
Outline: (§3)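 Rats under ether anesthesia, three per group, received 10 μCi tracer in 0.2 mL saline into the femoral vein. They were killed by cardiac excision under ether at each time point. Organs were removed, weighed and counted. Percent dose per organ was calculated against a 1%-of-injected-dose standard counted at the same time.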

[5] = Biodistribution in rat kidney was determined after 120 min of intravenous administration of the compound; [125I]- is used as radioactive isotope; type: ADME, organism-based; conditions: in vivo, 2 h; outline: as §3
[6] = Distribution ratio in cortex and cerebellum was determined after 240 min of intravenous administration of the compound; [125I]- is used as radioactive isotope; type: ADME, tissue-based; conditions: rat, 4 h; outline: as §2
[7] = Biodistribution in rat kidney was determined after 30 min of intravenous administration of the compound; [125I]- is used as radioactive isotope; type: ADME, organism-based; conditions: in vivo, 0.5 h; outline: as §3
[8] = Regional brain distribution in rat hippocampus was determined after 60 min of intravenous administration of the compound; [125I]- is used as radioactive isotope; type: ADME, tissue-based; conditions: in vivo, 1 h; outline: as §1
[9] = Biodistribution in rat brain was determined after 30 min of intravenous administration of the compound; [125I]- is used as radioactive isotope; type: ADME, organism-based; conditions: in vivo, 0.5 h; outline: as §3
[10] = Biodistribution in rat spleen was determined after 6 hours of intravenous administration of the compound; [125I]- is used as radioactive isotope; type: ADME, organism-based; conditions: in vivo
Outline: (§4)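 Rats, three per group, under ether anaesthesia, received 10 μCi of [¹²⁵I]-labelled tracer in 0.2 mL saline into the femoral vein. They were killed by cardiac excision under ether at each time point. Organs were removed, weighed and counted. Percent dose per organ was calculated against counts of a 1% aliquot of the injected dose (100-fold diluted) counted at the same time.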

[11] = Biodistribution in rat heart was determined after 24 hours of intravenous administration of the compound; [125I]- is used as radioactive isotope; type: ADME, organism-based; conditions: in vivo; outline: as §3
[12] = Regional brain distribution in rat hippocampus was determined after 11 hours of intravenous administration of the compound; [125I]- is used as radioactive isotope; type: ADME, tissue-based; conditions: in vivo; outline: as §1
[13] = Biodistribution in rat brain was determined after 6 hours of intravenous administration of the compound; [125I]- is used as radioactive isotope; type: ADME, organism-based; conditions: in vivo; outline: as §3
[14] = Distribution ratio in striatum and cerebellum was determined after 240 min of intravenous administration of the compound; [125I]- is used as radioactive isotope; type: ADME, tissue-based; conditions: rat, 4 h
Outline: (§5)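 Rats, three per group, given 10 μCi tracer in 0.2 mL saline into the femoral vein under ether anesthesia, then killed by cardiac excision at the stated time. Brain regions were dissected, weighed and counted. Percent dose/g was calculated against a 1% diluted aliquot of the injected dose. The ratio is (region − cerebellum)/cerebellum on a % dose/g basis, with cerebellum as background.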

[15] = Distribution ratio in striatum and cerebellum was determined after 2 min of intravenous administration of the compound; [125I]- is used as radioactive isotope; type: ADME, tissue-based; conditions: rat; outline: as §5
[16] = Distribution ratio in cortex and cerebellum was determined after 11 hrs of intravenous administration of the compound; [125I]- is used as radioactive isotope; type: ADME, tissue-based; conditions: rat; outline: as §2
[17] = Biodistribution in rat heart was determined after 60 min of intravenous administration of the compound; [125I]- is used as radioactive isotope; type: ADME, organism-based; conditions: in vivo, 1 h; outline: as §3
[18] = Biodistribution in rat spleen was determined after 120 min of intravenous administration of the compound; [125I]- is used as radioactive isotope; type: ADME, organism-based; conditions: in vivo, 2 h; outline: as §4
[19] = Biodistribution in rat muscle was determined after 240 min of intravenous administration of the compound; [125I]- is used as radioactive isotope; type: ADME, organism-based, Muscle tissue; conditions: in vivo, 4 h; outline: as §4
[20] = Distribution ratio in hippocampus and cerebellum was determined after 2 min of intravenous administration of the compound; [125I]- is used as radioactive isotope; type: ADME, tissue-based; conditions: rat; outline: as §2
[21] = Biodistribution in rat thyroid was determined after 120 min of intravenous administration of the compound; [125I]- is used as radioactive isotope; type: ADME, organism-based, Thyroid gland; conditions: in vivo, 2 h; outline: as §4
[22] = Biodistribution in rat thyroid was determined after 6 hours of intravenous administration of the compound; [125I]- is used as radioactive isotope; type: ADME, organism-based, Thyroid gland; conditions: in vivo; outline: as §4
[23] = Distribution ratio in striatum and cerebellum was determined after 6 hrs of intravenous administration of the compound; [125I]- is used as radioactive isotope; type: ADME, tissue-based; conditions: rat; outline: as §5
[24] = Biodistribution in rat muscle was determined after 30 min of intravenous administration of the compound; [125I]- is used as radioactive isotope; type: ADME, organism-based, Muscle tissue; conditions: in vivo, 0.5 h; outline: as §4
[25] = Biodistribution in rat spleen was determined after 60 min of intravenous administration of the compound; [125I]- is used as radioactive isotope; type: ADME, organism-based; conditions: in vivo, 1 h; outline: as §4
[26] = Biodistribution in rat heart was determined after 2 min of intravenous administration of the compound; [125I]- is used as radioactive isotope; type: ADME, organism-based; conditions: in vivo; outline: as §3
[27] = Regional brain distribution in rat hippocampus was determined after 24 hours of intravenous administration of the compound; [125I]- is used as radioactive isotope; type: ADME, tissue-based; conditions: in vivo; outline: as §1
[28] = Regional brain distribution in rat striatum was determined after 2 min of intravenous administration of the compound; [125I]- is used as radioactive isotope; type: ADME, tissue-based; conditions: in vivo; outline: as §1
[29] = Distribution ratio in hippocampus and cerebellum was determined after 60 min of intravenous administration of the compound; [125I]- is used as radioactive isotope; type: ADME, tissue-based; conditions: rat, 1 h; outline: as §2
[30] = Regional brain distribution in rat cerebellum was determined after 11 hours of intravenous administration of the compound; [125I]- is used as radioactive isotope; type: ADME, tissue-based; conditions: in vivo; outline: as §1
[31] = Biodistribution in rat lung was determined after 24 hours of intravenous administration of the compound; [125I]- is used as radioactive isotope; type: ADME, organism-based; conditions: in vivo; outline: as §3
[32] = Regional brain distribution in rat hypothalamus was determined after 11 hours of intravenous administration of the compound; [125I]- is used as radioactive isotope; type: ADME, tissue-based; conditions: in vivo; outline: as §1
[33] = Biodistribution in rat brain was determined after 11 hours of intravenous administration of the compound; [125I]- is used as radioactive isotope; type: ADME, organism-based; conditions: in vivo; outline: as §3
[34] = Regional brain distribution in rat cerebellum was determined after 120 min of intravenous administration of the compound; [125I]- is used as radioactive isotope; type: ADME, tissue-based; conditions: in vivo, 2 h; outline: as §1

Compound: CN(C)Cc1ccccc1Oc1ccc(I)cc1N
- Dose/g [1]: 1.02%
- Dose/g [2]: 1.48%
- Dose/g [3]: 0.09%
- Dose [4]: 3.89%
- Dose [5]: 1.24%
- Dose/g [6]: 1.12%
- Dose [7]: 2.67%
- Dose/g [8]: 0.94%
- Dose [9]: 2.12%
- Dose [10]: 0.11% and 0.05%
- Dose [11]: 0.02%
- Dose/g [12]: 0.01%
- Dose [13]: 0.11%
- Dose/g [14]: 3.11%
- Dose/g [15]: 0.01%
- Dose/g [16]: 0%
- Dose [17]: 0.2%
- Dose [18]: 0.27%
- Dose [19]: 6.27%
- Dose/g [20]: 0.13%
- Dose [21]: 0.96%
- Dose [22]: 2.68%
- Dose/g [23]: 1.56%
- Dose [24]: 18.1%
- Dose [25]: 0.47%
- Dose [26]: 1.51%
- Dose/g [27]: 0.004%
- Dose/g [28]: 0.77%
- Dose/g [29]: 1.3%
- Dose/g [30]: 0.01%
- Dose [31]: 0.04%
- Dose/g [32]: 0.01%
- Dose [33]: 0.02%
- Dose/g [34]: 0.21%
